Assay results from ChEMBL document CHEMBL1149546, “(2R,3S)-(+)- and (2S,3R)-(-)-Halofuginone lactate: synthesis, absolute configuration, and activity against Cryptosporidium parvum” (Bioorg Med Chem Lett, 2007).
Calls of active or inactive are those of the source. The calls are words filed in the database; no cut-off is given here.

Legend:
Cryptosporidium parvum [1] = test: Antiprotozoal activity against Cryptosporidium parvum up to 6 nM; type: functional
Summary of the method: (§1)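 C. parvum development measured in host-cell culture across three independent compound dilution series, with monensin as positive control. The read-out was parasite foci area, with control and test cultures normalized to 100,000 µm² of foci area.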

Mus musculus [2] = test: Toxicity in Crl:NMRI mouse at 10 mg/kg, po; type: organism-based; design: dose 10 mg/kg, route oral; conditions: in vivo
Summary of the method: (§2)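 Single oral doses of lactate salts (5, 10 and/or 20 mg/kg bodyweight) were given to 4-week-old female Crl:NMRI mice, n = 3 per group. Moribund mice were euthanized.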

Cryptosporidium parvum [3] = test: Antiprotozoal activity against Cryptosporidium parvum; type: functional, organism-based; summary of the method: as §1
Cryptosporidium parvum [4] = test: Antiprotozoal activity against Cryptosporidium parvum at 0.8 nM; type: functional, organism-based; summary of the method: as §1
Mus musculus [5] = test: Toxicity in Crl:NMRI mouse at 5 mg/kg, po; type: organism-based; design: dose 5 mg/kg, route oral; conditions: in vivo; summary of the method: as §2
Mus musculus [6] = test: Toxicity in Crl:NMRI mouse at 20 mg/kg, po; type: organism-based; design: dose 20 mg/kg, route oral; conditions: in vivo; summary of the method: as §2

SMILES | Activity (Cryptosporidium parvum [1]) [%] | Activity (Cryptosporidium parvum [3]) | Activity (Cryptosporidium parvum [4]) | further results
CC(O)C(=O)O.O=C(CC1NCCCC1O)Cn1cnc2cc(Br)c(Cl)cc2c1=O (racemic; form 1) [HALOFUGINONE LACTATE] | 80 | – | – | –
CC(O)C(=O)O.O=C(C[C@H]1NCCC[C@@H]1O)Cn1cnc2cc(Br)c(Cl)cc2c1=O | – | Active | inactive | Activity (Mus musculus [2]): Toxic; Activity (Mus musculus [5]): Toxic
O=C(CC1NCCCC1O)Cn1cnc2cc(Br)c(Cl)cc2c1=O (racemic; form 1) | – | Active | inactive | –
Br.O=C(CC1NCCCC1O)Cn1cnc2cc(Br)c(Cl)cc2c1=O (racemic; form 2) [HALOFUGINONE HYDROBROMIDE] | 80 | – | – | –
CC(O)C(=O)O.O=C(C[C@@H]1NCCC[C@H]1O)Cn1cnc2cc(Br)c(Cl)cc2c1=O | – | – | – | Activity (Mus musculus [6]): Not Active
O=C(CC1NCCCC1O)Cn1cnc2cc(Br)c(Cl)cc2c1=O (racemic; form 2) | – | Active | inactive | –
